In ChEMBL document CHEMBL4402517, “Rational modification of Mannich base-type derivatives as novel antichagasic compounds: Synthesis, in vitro and in vivo evaluation” (Bioorg Med Chem, 2019):
Activity calls are given as the source filed them. The rule behind the calls is not given here.

Columns and labels:
[1] = Mutagenecity against Salmonella typhimurium TA97a assessed as number of colonies at 22.2 ug/plate in presence of Sprague-Dawley rat S9 with metabolic activation measured after 48 hrs by Ames test (reference value: 55 +/- 7.1); assay type: toxicity, subcellular; settings: salmonella enterica subsp. enterica serovar typhimurium, s9, 48 h
[2] = Mutagenecity against Salmonella typhimurium TA97a assessed as number of colonies at 66.7 ug/plate in presence of Sprague-Dawley rat S9 with metabolic activation measured after 48 hrs by Ames test (reference value: 55 +/- 7.1); assay type: toxicity, subcellular; settings: salmonella enterica subsp. enterica serovar typhimurium, s9, 48 h
Trypanosoma cruzi [3] = test: Antitrypanosomal activity against Trypanosoma cruzi MHOM/Pe/2011/Arequipa;DTU 5 epimastigote assessed as effect on parasite glycolytic pathway by measuring increase in pyruvate excretion at IC50 after 72 hrs by H NMR method relative to control; assay type: functional
Method in brief: (§1)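 Cells were spun at 800 × g for 10 min and culture supernatants analysed by 1H NMR. Catabolite peaks were expressed as % variation versus untreated parasites.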

[4] = Mutagenecity against Salmonella typhimurium TA1535 assessed as number of colonies at 200 ug/plate in presence of Sprague-Dawley rat S9 measured after 48 hrs by Ames test (reference value: 5 +/- 3.6); assay type: toxicity, subcellular; settings: salmonella enterica subsp. enterica serovar typhimurium, s9, 48 h
[5] = Mutagenecity against Salmonella typhimurium TA98 assessed as number of colonies at 22.2 ug/plate in absence of Sprague-Dawley rat S9 measured after 48 hrs by Ames test (reference value: 3 +/- 2.6); assay type: toxicity; settings: salmonella enterica subsp. enterica serovar typhimurium, s9, 48 h
[6] = Mutagenecity against Salmonella typhimurium TA1535 assessed as number of colonies at 200 ug/plate in absence of Sprague-Dawley rat S9 measured after 48 hrs by Ames test (reference value: 13.3 +/- 2.5); assay type: toxicity; settings: salmonella enterica subsp. enterica serovar typhimurium, s9, 48 h
[7] = Mutagenecity against Salmonella typhimurium TA 102 assessed as number of colonies at 7.4 ug/plate in presence of Sprague-Dawley rat S9 with metabolic activation measured after 48 hrs by Ames test (reference value: 72 +/- 1); assay type: toxicity, subcellular; settings: salmonella enterica subsp. enterica serovar typhimurium, s9, 48 h
[8] = (§2) Toxicity in BALB/c mouse infected with Trypanosoma cruzi MHOM/Pe/2011/Arequipa;DTU 5 bloodstream trypomastigote assessed as change in serum uric acid level in chronic phase at 20 mg/kg/day, po administered for 5 consecutive days starting from day 70 post infection and measured at day 76 post infection relative to control; assay type: organism-based; settings: in vivo
[9] = Mutagenecity against Salmonella typhimurium TA 100 assessed as number of colonies at 66.7 ug/plate in presence of Sprague-Dawley rat S9 with metabolic activation measured after 48 hrs by Ames test (reference value: 47.3 +/- 5.7); assay type: toxicity, subcellular; settings: salmonella enterica subsp. enterica serovar typhimurium, s9, 48 h
Trypanosoma cruzi [10] = test: Antitrypanosomal activity against Trypanosoma cruzi MHOM/Pe/2011/Arequipa;DTU 5 bloodstream trypomastigote infected in BALB/c mouse assessed as reduction in parasitemia […] at 20 mg/kg/day, po administered for 5 consecutive days starting from day 8 post infection measured every 2 to 3 days starting from day 7 post infection by Neubauer chamber relative to untreated control; assay type: functional; parameters: scale not given: the % may be the effect or the level left
Method in brief: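 Female BALB/c mice (three per group) were infected i.p. with 5 × 10^5 Arequipa bloodstream trypomastigotes, with parasitemia confirmed on day 7 pi. Oral dosing was 20 mg/kg/day on days 8–12 pi in 5% DMSO/0.5% HPMC; controls received vehicle. Bloodstream trypomastigotes were counted through the acute phase until day 48 pi.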

Trypanosoma cruzi [11] = test: Antitrypanosomal activity against Trypanosoma cruzi MHOM/Pe/2011/Arequipa;DTU 5 epimastigote assessed as effect on parasite glycolytic pathway by measuring increase in succinate excretion at IC50 after 72 hrs by H NMR method relative to control; assay type: functional; method in brief: as §1
[12] = as §2, with “serum lactate dehydrogenase” for “serum uric acid”, “infection” for “infection and”, “measured on” for “measured at”, “day 100” for “day 76”; assay type: organism-based; settings: in vivo
[13] = Mutagenecity against Salmonella typhimurium TA 102 assessed as number of colonies at 66.7 ug/plate in absence of Sprague-Dawley rat S9 with metabolic activation measured after 48 hrs by Ames test (reference value: 78.7 +/- 7.8); assay type: toxicity; settings: salmonella enterica subsp. enterica serovar typhimurium, s9, 48 h
[14] = Mutagenecity against Salmonella typhimurium TA97a assessed as number of colonies at 200 ug/plate in presence of Sprague-Dawley rat S9 with metabolic activation measured after 48 hrs by Ames test (reference value: 55 +/- 7.1); assay type: toxicity, subcellular; settings: salmonella enterica subsp. enterica serovar typhimurium, s9, 48 h
[15] = Mutagenecity against Salmonella typhimurium TA1535 assessed as number of colonies at 22.2 ug/plate in absence of Sprague-Dawley rat S9 measured after 48 hrs by Ames test (reference value: 13.3 +/- 2.5); assay type: toxicity; settings: salmonella enterica subsp. enterica serovar typhimurium, s9, 48 h
[16] = Mutagenecity against Salmonella typhimurium TA97a assessed as number of colonies at 22.2 ug/plate in absence of Sprague-Dawley rat S9 with metabolic activation measured after 48 hrs by Ames test ( Rvb = 37 +/- 6.5); assay type: toxicity; settings: salmonella enterica subsp. enterica serovar typhimurium, s9, 48 h
[17] = Mutagenecity against Salmonella typhimurium TA 100 assessed as number of colonies at 66.7 ug/plate in absence of Sprague-Dawley rat S9 with metabolic activation measured after 48 hrs by Ames test (reference value: 35.7 +/- 0.6); assay type: toxicity; settings: salmonella enterica subsp. enterica serovar typhimurium, s9, 48 h
[18] = Mutagenecity against Salmonella typhimurium TA1535 assessed as number of colonies at 22.2 ug/plate in presence of Sprague-Dawley rat S9 measured after 48 hrs by Ames test (reference value: 5 +/- 3.6); assay type: toxicity, subcellular; settings: salmonella enterica subsp. enterica serovar typhimurium, s9, 48 h
[19] = (§3) Toxicity in BALB/c mouse infected with Trypanosoma cruzi MHOM/Pe/2011/Arequipa;DTU 5 bloodstream trypomastigote assessed as change in serum alkaline phosphatase level in acute phase at 20 mg/kg/day, po administered for 5 consecutive days and measured on day 100 post infection by biochemical analysis relative to control; assay type: organism-based; settings: in vivo
[20] = as §3, with “creatine kinase muscle to brain ratio” for “alkaline phosphatase”, “days starting from day 8 post infection” for “days”; assay type: organism-based; settings: in vivo
[21] = as §3, with “increase” for “change”, “lactate dehydrogenase” for “alkaline phosphatase”, “days starting from day 8 post infection” for “days”; assay type: organism-based; settings: in vivo
Trypanosoma cruzi [22] = test: Antitrypanosomal activity against Trypanosoma cruzi MHOM/Pe/2011/Arequipa;DTU 5 epimastigote assessed as effect on parasite glycolytic pathway by measuring change in succinate excretion after 72 hrs by H NMR method; assay type: functional, organism-based; method in brief: as §1
[23] = as §2, with “decrease” for “change”, “alkaline phosphatase” for “uric acid”; assay type: organism-based; parameters: scale not given: the % may be the effect or the level left; settings: in vivo
[24] = as §2, with “urea” for “uric acid”; assay type: organism-based; settings: in vivo
Trypanosoma cruzi [25] = test: Antitrypanosomal activity against Trypanosoma cruzi MHOM/Pe/2011/Arequipa;DTU 5 epimastigote assessed as effect on parasite glycolytic pathway by measuring decrease in succinate excretion at IC50 after 72 hrs by H NMR method relative to control; assay type: functional; parameters: scale not given: the % may be the effect or the level left; method in brief: as §1
Trypanosoma cruzi [26] = test: Inhibition of Trypanosoma cruzi MHOM/Pe/2011/Arequipa;DTU 5 epimastigote Fe-SOD at 25 uM
Method in brief: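 Fe-SOD excreted by exponentially growing T. cruzi Arequipa epimastigotes cultured in supplemented MTL at 28 °C. Protein quantified by Bradford. SOD activity measured by the Beyer–Fridovich method. IC50 from inhibition curves by nonlinear regression. Mean of three independent determinations ± standard deviation.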

[27] = as §2, with “increase” for “change”, “total bilirubin” for “uric acid”; assay type: organism-based; settings: in vivo

SMILES: O=C(CCN1CCN(c2ccc(Cl)cc2)CC1)c1ccc(O)cc1
- Activity [1]: 38.3
- Activity [2]: 44
- Activity (Trypanosoma cruzi [3]): 36%
- Activity [4]: 7
- Activity [5]: 4.7
- Activity [6]: 4
- Activity [7]: 75
- Activity [8]: > 10%
- Activity [9]: 54.7
- Activity (Trypanosoma cruzi [10]): 70%
- Activity (Trypanosoma cruzi [11]): 34%
- Activity [12]: > 10%
- Activity [13]: 73.3
- Activity [14]: 41
- Activity [15]: 4
- Activity [16]: 35.7
- Activity [17]: 38
- Activity [18]: 3

SMILES: O=C(Cn1ccnc1[N+](=O)[O-])NCc1ccccc1 [BENZNIDAZOLE]
- Activity [19]: > 10%
- Activity [20]: > 10%
- Activity [21]: <= 10%
- Activity (Trypanosoma cruzi [22]): Active

SMILES: O=C(CCN1CCN(c2ccc(C(F)(F)F)cc2)CC1)c1ccc(O)cc1
- Activity [23]: <= 10%
- Activity [24]: > 10%
- Activity (Trypanosoma cruzi [25]): 80%
- inhibition (Trypanosoma cruzi [26]): Active
- Activity [27]: > 40%
